Experimental data as given in ChEMBL document CHEMBL1152126 (Bioorg Med Chem, 2008).
pIC50, pKi: −log10 of the molar value. Activity calls are given as the source filed them. The calls are words filed in the database; no cut-off is given here.

Legend:
Interstitial collagenase = target: T1, Interstitial collagenase (Homo sapiens, UniProt P03956); assay: Inhibition of human recombinant pro-MMP1 by spectrofluorimeter
T1 sequence (P03956 whole entry): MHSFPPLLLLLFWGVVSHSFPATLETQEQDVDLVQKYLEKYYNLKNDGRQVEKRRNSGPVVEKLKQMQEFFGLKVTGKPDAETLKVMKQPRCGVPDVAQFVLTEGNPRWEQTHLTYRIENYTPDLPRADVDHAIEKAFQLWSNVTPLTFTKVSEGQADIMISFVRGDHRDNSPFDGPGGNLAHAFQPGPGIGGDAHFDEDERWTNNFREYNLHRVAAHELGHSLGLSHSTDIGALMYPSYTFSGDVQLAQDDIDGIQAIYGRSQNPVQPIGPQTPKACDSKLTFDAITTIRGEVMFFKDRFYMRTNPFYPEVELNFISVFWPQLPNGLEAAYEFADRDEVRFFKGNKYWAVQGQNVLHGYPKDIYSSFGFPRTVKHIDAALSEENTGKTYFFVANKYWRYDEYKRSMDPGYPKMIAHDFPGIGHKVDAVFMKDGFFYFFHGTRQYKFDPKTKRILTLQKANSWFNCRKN

[1] = target: Matrix metalloproteinase-14 (Homo sapiens, UniProt P50281); assay: Inhibition of human recombinant MMP14 catalytic domain by spectrofluorimeter
Method in brief: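 Human recombinant MT1-MMP catalytic domain at 1–2 nM in 50 mM Tris–HCl pH 7.5, 150 mM NaCl, 5 mM CaCl₂ at 25 °C. Inhibitors at 5–7 concentrations preincubated with enzyme for 30 min, then quenched fluorogenic peptide substrate added. Percent inhibition measured in triplicate within a 20–80% inhibition range.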

[2] = target: 72 kDa type IV collagenase (Homo sapiens, UniProt P08253); assay: Inhibition of human recombinant pro-MMP2 by spectrofluorimeter
Sequence of 72 kDa type IV collagenase (P08253 whole entry): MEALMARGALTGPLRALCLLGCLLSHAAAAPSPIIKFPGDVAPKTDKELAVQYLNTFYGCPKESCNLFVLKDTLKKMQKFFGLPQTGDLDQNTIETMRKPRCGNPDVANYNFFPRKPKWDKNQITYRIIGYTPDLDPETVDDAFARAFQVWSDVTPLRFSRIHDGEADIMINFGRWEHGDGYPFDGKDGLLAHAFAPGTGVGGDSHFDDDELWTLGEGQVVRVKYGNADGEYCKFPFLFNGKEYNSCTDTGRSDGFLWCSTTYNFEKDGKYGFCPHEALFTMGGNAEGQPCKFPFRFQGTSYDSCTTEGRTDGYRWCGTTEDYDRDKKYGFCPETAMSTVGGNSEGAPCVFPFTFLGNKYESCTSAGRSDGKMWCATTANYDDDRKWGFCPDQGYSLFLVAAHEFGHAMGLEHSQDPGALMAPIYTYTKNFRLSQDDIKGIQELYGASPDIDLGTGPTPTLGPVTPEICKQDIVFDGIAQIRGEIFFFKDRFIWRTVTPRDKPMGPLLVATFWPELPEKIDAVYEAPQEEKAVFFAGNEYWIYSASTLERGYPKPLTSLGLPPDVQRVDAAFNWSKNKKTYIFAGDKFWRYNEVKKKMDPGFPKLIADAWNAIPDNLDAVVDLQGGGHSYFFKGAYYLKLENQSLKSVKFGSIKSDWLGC
Method in brief: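 Pro-MMP-2 activated with […], 37 °C, 2 h. Assay: 1–2 nM enzyme in 50 mM Tris–HCl pH 7.5, 150 mM NaCl, 5 mM CaCl₂, 25 °C; 30 min inhibitor preincubation, then quenched fluorogenic substrate.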

Stromelysin-1 = Stromelysin-1 (Homo sapiens, UniProt P08254); assay: Inhibition of human recombinant MMP3 catalytic domain by spectrofluorimeter
Sequence of Stromelysin-1 (P08254 whole entry, the tested form may be a part): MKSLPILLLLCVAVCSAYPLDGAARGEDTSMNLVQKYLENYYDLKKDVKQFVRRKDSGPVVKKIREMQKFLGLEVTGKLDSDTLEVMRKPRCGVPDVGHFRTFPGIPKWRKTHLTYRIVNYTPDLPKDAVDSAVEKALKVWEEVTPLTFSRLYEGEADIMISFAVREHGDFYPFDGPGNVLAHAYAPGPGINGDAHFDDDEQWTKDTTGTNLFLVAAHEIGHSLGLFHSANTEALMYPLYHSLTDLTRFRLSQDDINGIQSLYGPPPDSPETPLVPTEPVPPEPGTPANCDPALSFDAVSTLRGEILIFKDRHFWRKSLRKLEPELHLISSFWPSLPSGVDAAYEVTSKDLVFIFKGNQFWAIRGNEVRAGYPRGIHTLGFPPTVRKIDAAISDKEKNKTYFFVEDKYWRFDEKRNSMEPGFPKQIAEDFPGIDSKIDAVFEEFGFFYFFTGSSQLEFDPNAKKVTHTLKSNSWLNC
Method in brief: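 MMP-3 human recombinant catalytic domain (1–2 nM) was assayed in 50 mM Tris–HCl pH 7.5, 5 mM CaCl₂, […] at 25 °C. Enzyme and inhibitor were preincubated for 30 min before quenched fluorogenic substrate was added. Triplicate percent inhibition was taken at 5–7 inhibitor concentrations spanning 20–80% inhibition.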

[3] = target: Matrix metalloproteinase-9 (Homo sapiens, UniProt P14780); assay: Inhibition of human recombinant pro-MMP9 by spectrofluorimeter
Sequence of Matrix metalloproteinase-9 (P14780 whole entry): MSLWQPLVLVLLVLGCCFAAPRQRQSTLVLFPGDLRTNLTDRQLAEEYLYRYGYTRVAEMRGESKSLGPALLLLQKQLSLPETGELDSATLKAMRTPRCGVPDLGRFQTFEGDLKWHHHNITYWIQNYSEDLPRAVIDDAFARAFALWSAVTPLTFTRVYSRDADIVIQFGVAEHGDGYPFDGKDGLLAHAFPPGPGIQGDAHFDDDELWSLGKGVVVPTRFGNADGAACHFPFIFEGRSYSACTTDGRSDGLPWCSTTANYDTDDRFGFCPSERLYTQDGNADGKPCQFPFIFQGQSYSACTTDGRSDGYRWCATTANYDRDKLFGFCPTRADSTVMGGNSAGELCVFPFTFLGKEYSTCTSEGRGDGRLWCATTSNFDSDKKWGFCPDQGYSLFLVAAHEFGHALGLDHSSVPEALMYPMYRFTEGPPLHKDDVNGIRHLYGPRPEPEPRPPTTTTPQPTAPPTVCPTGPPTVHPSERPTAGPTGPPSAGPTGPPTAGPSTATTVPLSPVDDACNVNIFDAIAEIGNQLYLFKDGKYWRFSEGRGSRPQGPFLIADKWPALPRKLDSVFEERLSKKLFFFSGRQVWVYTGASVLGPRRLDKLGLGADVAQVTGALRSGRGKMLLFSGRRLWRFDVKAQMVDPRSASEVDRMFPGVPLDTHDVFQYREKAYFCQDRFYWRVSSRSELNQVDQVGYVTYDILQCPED
Method in brief: (§1)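 Pro-enzymes (human recombinant) freshly activated with […] at 37 °C for 2 h. Activated MMP at 1–2 nM in 50 mM Tris–HCl pH 7.5, 150 mM NaCl, 5 mM CaCl₂ at 25 °C, preincubated 30 min with inhibitor before quenched fluorogenic substrate. Percent inhibition from triplicates at 5–7 concentrations within the 20–80% range.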

Homo sapiens = species: Homo sapiens; assay: Selectivity ratio of IC50 for human recombinant pro-MMP2 to IC50 for human recombinant pro-MMP1
Matrilysin = target: T2, Matrilysin (Homo sapiens, UniProt P09237); assay: Inhibition of human recombinant pro-MMP7 by spectrofluorimeter; method in brief: as §1
T2 sequence (P09237 whole entry): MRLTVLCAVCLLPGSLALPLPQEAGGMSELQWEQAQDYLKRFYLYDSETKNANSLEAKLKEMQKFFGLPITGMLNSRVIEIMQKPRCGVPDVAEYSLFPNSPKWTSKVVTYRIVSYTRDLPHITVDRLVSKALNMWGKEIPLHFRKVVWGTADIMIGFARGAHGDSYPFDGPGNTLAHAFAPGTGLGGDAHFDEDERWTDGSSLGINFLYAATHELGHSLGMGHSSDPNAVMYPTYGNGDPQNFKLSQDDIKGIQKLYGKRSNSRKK

SMILES	pIC50 (Interstitial collagenase)	pIC50 [1]	pIC50 [2]	pIC50 (Stromelysin-1)	pIC50 [3]	other results
CNC(=O)[C@H](Cc1c[nH]c2ccccc12)NC(=O)[C@@H](CC(=O)NNS(=O)(=O)c1c(C(C)C)cc(C(C)C)cc1C(C)C)CC(C)C	5.40	5.51	7.00	–	–	–
CNC(=O)[C@H](Cc1c[nH]c2ccccc12)NC(=O)[C@@H](CC(=O)NNS(=O)(=O)c1ccccc1[N+](=O)[O-])CC(C)C	6.07	5.96	6.49	–	–	–
CCCCCC/C=C(\CC(=O)NNS(=O)(=O)c1ccc(-c2ccc(Br)cc2)cc1)C(=O)N[C@@H](Cc1c[nH]c2ccccc12)C(=O)NC	–	–	5.74	5.60	5.59	Activity [1]: inactive
CNC(=O)[C@H](Cc1c[nH]c2ccccc12)NC(=O)[C@@H](CC(=O)NNS(=O)(=O)c1ccc(C)cc1)CC(C)C	6.60	5.59	7.62	–	–	Ratio IC50 (Homo sapiens): 10
CNC(=O)[C@H](Cc1c[nH]c2ccccc12)NC(=O)[C@@H](CC(=O)NNS(=O)(=O)c1ccc(Oc2ccccc2)cc1)CC(C)C	6.96	5.55	7.35	–	–	–
CCCCCC/C=C(\CC(=O)NNS(=O)(=O)c1ccc(-c2ccc(Br)cc2)cc1)C(=O)N[C@@H](Cc1c(-c2ccccc2)[nH]c2ccccc12)C(=O)NC	5.69	5.42	5.90	6.76	6.14	–
CNC(=O)[C@H](Cc1c(-c2ccccc2)[nH]c2ccccc12)NC(=O)[C@@H](CC(=O)NNS(=O)(=O)c1ccc(-c2ccc(Br)cc2)cc1)CC(C)C	6.46	5.91	6.61	7.28	7.74	–
CNC(=O)[C@H](Cc1c[nH]c2ccccc12)NC(=O)[C@@H](CC(=O)NO)CC(C)C [ILOMASTAT]	–	8.28	–	7.59	–	–
CNC(=O)[C@H](Cc1c[nH]c2ccccc12)NC(=O)/C(=C/CCc1ccccc1)CC(=O)NNS(=O)(=O)c1ccc(-c2ccc(Br)cc2)cc1	5.99	6.98	6.51	5.41	5.90	–
CNC(=O)[C@H](Cc1c[nH]c2ccccc12)NC(=O)[C@@H](CC(=O)NNc1ccc(OC)cc1)CC(C)C	6.48	< 5.00	5.00	–	–	–
CNC(=O)[C@H](Cc1c[nH]c2ccccc12)NC(=O)[C@@H](CC(=O)NNS(=O)(=O)c1ccc([N+](=O)[O-])cc1)CC(C)C	6.31	5.82	6.51	–	–	–
CNC(=O)[C@H](Cc1c[nH]c2ccccc12)NC(=O)[C@@H](CC(=O)NNS(=O)(=O)c1ccc(-c2ccc(Br)cc2)cc1)CC(C)C	7.52	4.77	8.01	5.77	8.52	pKi (Stromelysin-1): 6.38; pIC50 (Matrilysin): 6.32; pKi (Matrilysin): 6.28; pKi [1]: 5.72; pKi [3]: 8.44; pKi [2]: 8.07
CNC(=O)[C@H](Cc1c[nH]c2ccccc12)NC(=O)[C@@H](CC(=O)NNS(=O)(=O)c1ccc(N2C(=O)CCC2=O)cc1)CC(C)C	7.04	6.14	7.10	6.04	8.07	pIC50 (Matrilysin): 6.96
CNC(=O)[C@H](Cc1c[nH]c2ccccc12)NC(=O)[C@@H](CC(=O)NNc1ccc([N+](=O)[O-])cc1)CC(C)C	< 5.00	< 5.00	5.00	–	–	–
CCCCCCCCCCCCS(=O)(=O)NNC(=O)C[C@@H](CC(C)C)C(=O)N[C@@H](Cc1c[nH]c2ccccc12)C(=O)NC	6.01	5.01	5.85	–	–	–
CCCCCCCCCCCCCCCCS(=O)(=O)NNC(=O)C[C@@H](CC(C)C)C(=O)N[C@@H](Cc1c[nH]c2ccccc12)C(=O)NC	6.36	5.29	6.52	–	–	–
CNC(=O)[C@H](Cc1c[nH]c2ccccc12)NC(=O)[C@@H](CC(=O)NNS(=O)(=O)c1ccccc1N)CC(C)C	7.03	6.14	7.04	–	–	–
CNC(=O)[C@H](Cc1c[nH]c2ccccc12)NC(=O)[C@@H](CC(=O)NNS(C)(=O)=O)CC(C)C	5.25	5.43	6.13	–	–	–
CNC(=O)[C@H](Cc1c[nH]c2ccccc12)NC(=O)[C@@H](CC(=O)NNS(=O)(=O)c1ccc(Cl)cc1)CC(C)C	6.54	6.72	7.74	–	–	–
CNC(=O)[C@H](Cc1c(-c2ccccc2)[nH]c2ccccc12)NC(=O)/C(=C/CCc1ccccc1)CC(=O)NNS(=O)(=O)c1ccc(-c2ccc(Br)cc2)cc1	5.97	–	7.19	6.33	6.08	Activity [1]: inactive
CNC(=O)[C@H](Cc1c[nH]c2ccccc12)NC(=O)[C@@H](CC(=O)NNS(=O)(=O)c1ccc2ccccc2c1)CC(C)C	6.82	5.00	7.43	5.85	7.96	pIC50 (Matrilysin): 5.21
CNC(=O)[C@H](Cc1c[nH]c2ccccc12)NC(=O)[C@@H](CC(=O)NNc1ccc([N+](=O)[O-])cc1[N+](=O)[O-])CC(C)C	< 5.00	< 5.00	5.00	–	–	–
CNC(=O)[C@H](Cc1c[nH]c2ccccc12)NC(=O)[C@@H](CC(=O)NNc1ccc(Cl)c(Cl)c1)CC(C)C	5.25	6.00	5.00	–	–	–
